Measured values taken from ChEMBL document CHEMBL1144880, “Identification of phenylisoxazolines as novel and viable antibacterial agents active against Gram-positive pathogens” (J Med Chem, 2003).
In brackets after ≈: the same amount, converted by molar mass.

What was measured:
Type in all cases: functional
Streptococcus pneumoniae = experiment: In vitro minimum inhibitory concentration (MIC) against Streptococcus pneumoniae UC9912
In short: (§1)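 MIC determined by standard broth microdilution, defined as the lowest drug concentration (µg/mL) inhibiting visible growth.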

Enterococcus faecalis = experiment: In vitro minimum inhibitory concentration (MIC) against Enterococcus faecalis UC9217; in short: as §1
Escherichia coli = experiment: In vitro minimum inhibitory concentration (MIC) against Escherichia coli UC6674; in short: as §1
Moraxella catarrhalis = experiment: In vitro minimum inhibitory concentration (MIC) against Moraxella catarrhalis UC30610; in short: as §1
Staphylococcus aureus [1] = experiment: In vitro minimum inhibitory concentration (MIC) against Staphylococcus aureus UC12673; in short: as §1
Staphylococcus aureus [2] = experiment: In vitro minimum inhibitory concentration (MIC) against Staphylococcus aureus UC9213; in short: as §1
Haemophilus influenzae = experiment: In vitro minimum inhibitory concentration (MIC) against Haemophilus influenzae UC30063; in short: as §1
[3] = test system: Staphylococcus epidermidis; experiment: In vitro minimum inhibitory concentration (MIC) against Staphylococcus epidermidis UC12084; in short: as §1
Mus musculus = experiment: In Vivo effective dose required for antibacterial activity in a systemic mouse infection model (SMIM) upon peroral administration against Staphylococcus aureus UC9213; settings: po
In short: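 Compound was given orally at 1 and 5 h after infection. Deaths were monitored for at least 6 days, and ED50 (dose curing 50% of mice) was calculated by probit analysis.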

SMILES | MIC (Streptococcus pneumoniae) [µg/mL] | MIC (Enterococcus faecalis) [µg/mL] | MIC (Escherichia coli) [µg/mL] | MIC (Moraxella catarrhalis) [µg/mL] | MIC (Staphylococcus aureus [1]) [µg/mL] | MIC (Staphylococcus aureus [2]) [µg/mL] | MIC (Haemophilus influenzae) [µg/mL] | MIC [3] [µg/mL] | ED50 (Mus musculus) [mg/kg]
CC(=O)NCC1CC(c2ccc(Br)cc2)=NO1 (stereo not drawn) | > 16 | > 16 | > 16 | > 16 | > 16 | > 16 | > 16 | > 16 | –
COC(=O)N1CC=C(c2ccc(C3=NOC(CNC(C)=O)C3)cc2)CC1 (stereo not drawn) | 4 (≈ 11.2 µM) | 16 (≈ 44.8 µM) | > 16 | > 16 | 16 (≈ 44.8 µM) | 16 (≈ 44.8 µM) | > 16 | 8 (≈ 22.4 µM) | –
CC(=O)NC[C@H]1CC(c2ccc(F)c(F)c2)=NO1 | > 16 | > 16 | > 16 | > 16 | > 16 | > 16 | > 16 | > 16 | –
CC(=O)NCC1CC(c2cc(F)c(N3CCOCC3)c(Cl)c2)=NO1 (stereo not drawn) | 4 (≈ 11.2 µM) | 16 (≈ 45 µM) | > 16 | > 16 | 8 (≈ 22.5 µM) | 8 (≈ 22.5 µM) | > 16 | 8 (≈ 22.5 µM) | –
CC(=O)NCC1CC(c2ccc(N3CCN(C(=O)CO)CC3)cc2)=NO1 (stereo not drawn) | 4 (≈ 11.1 µM) | 16 (≈ 44.4 µM) | > 16 | > 16 | 8 (≈ 22.2 µM) | 16 (≈ 44.4 µM) | > 16 | 4 (≈ 11.1 µM) | –
CC(=O)NC[C@H]1CC(c2ccc(-n3cncn3)c(F)c2)=NO1 | 4 (≈ 13.2 µM) | > 16 | > 16 | > 16 | 16 (≈ 52.8 µM) | > 16 | > 16 | 8 (≈ 26.4 µM) | –
CC(=O)NC[C@@H]1CC(c2ccc(C3=CCN(C(=O)CO)CC3)cc2)=NO1 | > 16 | > 16 | > 16 | > 16 | > 16 | > 16 | > 16 | > 16 | –
COC(=O)N1CC=C(c2ccc(-c3cc(CNC(C)=O)on3)cc2)CC1 | > 16 | > 16 | > 16 | > 16 | > 16 | > 16 | > 16 | > 16 | –
CC(=O)NC[C@H]1CC(c2cc(F)c(N3CCNCC3)c(F)c2)=NO1 | 0.25 (≈ 0.739 µM) | 4 (≈ 11.8 µM) | > 16 | 8 (≈ 23.6 µM) | 4 (≈ 11.8 µM) | 4 (≈ 11.8 µM) | 8 (≈ 23.6 µM) | 0.5 (≈ 1.48 µM) | –
CC(=O)NC[C@H]1CC(c2ccc(-n3cccn3)c(F)c2)=NO1 | 4 (≈ 13.2 µM) | 16 (≈ 52.9 µM) | > 16 | > 16 | 16 (≈ 52.9 µM) | 16 (≈ 52.9 µM) | > 16 | 4 (≈ 13.2 µM) | –
CC(=O)NC[C@@H]1CC(c2ccc(N3CCN(C(=O)CO)CC3)c(F)c2)=NO1 | > 16 | > 16 | > 16 | > 16 | > 16 | > 16 | > 16 | > 16 | –
CC(=O)NC[C@@H]1CC(c2cc(F)c(N3CCOCC3)c(F)c2)=NO1 | > 16 | > 16 | > 16 | > 16 | > 16 | > 16 | > 16 | > 16 | –

Now from value to molecule, other results behind:

MIC (Streptococcus pneumoniae) [µg/mL] | MIC (Enterococcus faecalis) [µg/mL] | MIC (Escherichia coli) [µg/mL] | MIC (Moraxella catarrhalis) [µg/mL] | MIC (Staphylococcus aureus [1]) [µg/mL] | MIC (Staphylococcus aureus [2]) [µg/mL] | MIC (Haemophilus influenzae) [µg/mL] | MIC [3] [µg/mL] | SMILES | ED50 (Mus musculus) [mg/kg]
0.5 (≈ 1.53 µM) | 4 (≈ 12.2 µM) | > 16 | 8 (≈ 24.4 µM) | 2 (≈ 6.11 µM) | 2 (≈ 6.11 µM) | 16 (≈ 48.9 µM) | 1 (≈ 3.06 µM) | CC(=O)NC[C@H]1CC(c2ccc(-n3cc(C#N)cn3)c(F)c2)=NO1 | –
0.25 (≈ 0.703 µM) | 1 (≈ 2.81 µM) | > 16 | 2 (≈ 5.63 µM) | 1 (≈ 2.81 µM) | 1 (≈ 2.81 µM) | 16 (≈ 45 µM) | 0.25 (≈ 0.703 µM) | C/C(S)=N/C[C@H]1CC(c2cc(F)c(N3CCOCC3)c(F)c2)=NO1 | > 20
2 (≈ 5.86 µM) | 8 (≈ 23.4 µM) | > 16 | > 16 | 8 (≈ 23.4 µM) | 8 (≈ 23.4 µM) | > 16 | 4 (≈ 11.7 µM) | CC(=O)NCC1CC(c2ccc(C3=CCN(C(C)=O)CC3)cc2)=NO1 (stereo not drawn) | –
2 (≈ 6.24 µM) | 8 (≈ 25 µM) | > 16 | > 16 | 4 (≈ 12.5 µM) | 8 (≈ 25 µM) | > 16 | 2 (≈ 6.24 µM) | CC(=O)NC[C@H]1CC(c2cc(F)c(-n3ccnc3)c(F)c2)=NO1 | –
0.5 (≈ 1.66 µM) | 4 (≈ 13.3 µM) | > 16 | 16 (≈ 53.1 µM) | 2 (≈ 6.64 µM) | 2 (≈ 6.64 µM) | > 16 | 0.5 (≈ 1.66 µM) | CC(=O)NC[C@H]1CC(c2ccc(-n3cccc3)c(F)c2)=NO1 | –
0.5 (≈ 1.42 µM) | 4 (≈ 11.4 µM) | > 16 | > 16 | 4 (≈ 11.4 µM) | 4 (≈ 11.4 µM) | > 16 | 2 (≈ 5.68 µM) | COc1ccc(-c2ccc(C3=NOC(CNC(C)=O)C3)cc2)ccc1=O (stereo not drawn) | 15.4
< 0.125 | 1 (≈ 3.06 µM) | > 16 | 4 (≈ 12.3 µM) | 0.5 (≈ 1.53 µM) | 1 (≈ 3.06 µM) | 16 (≈ 49 µM) | 0.25 (≈ 0.766 µM) | CC(=O)NC[C@H]1CC(c2ccc(-n3ccc(C#N)c3)c(F)c2)=NO1 | –
0.5 (≈ 1.58 µM) | 1 (≈ 3.15 µM) | > 16 | 4 (≈ 12.6 µM) | 1 (≈ 3.15 µM) | 1 (≈ 3.15 µM) | > 16 | 0.5 (≈ 1.58 µM) | C/C(S)=N/C[C@H]1CC(c2ccc(-n3cccc3)c(F)c2)=NO1 | –
2 (≈ 5.95 µM) | 8 (≈ 23.8 µM) | > 16 | > 16 | 4 (≈ 11.9 µM) | 4 (≈ 11.9 µM) | > 16 | 2 (≈ 5.95 µM) | C/C(S)=N/C[C@H]1CC(c2cc(F)c(-n3ccnc3)c(F)c2)=NO1 | –
0.25 (≈ 0.846 µM) | 2 (≈ 6.77 µM) | > 16 | 8 (≈ 27.1 µM) | 2 (≈ 6.77 µM) | 1 (≈ 3.39 µM) | 16 (≈ 54.2 µM) | 0.5 (≈ 1.69 µM) | CC(=O)NC[C@H]1CC(c2ccc(-c3ccncc3)cc2)=NO1 | –
2 (≈ 6.55 µM) | 8 (≈ 26.2 µM) | > 16 | > 16 | 4 (≈ 13.1 µM) | 4 (≈ 13.1 µM) | > 16 | 4 (≈ 13.1 µM) | CC(=O)NC[C@H]1CC(c2ccc(N3CCCC3)c(F)c2)=NO1 | –
1 (≈ 3.31 µM) | 4 (≈ 13.2 µM) | > 16 | 16 (≈ 52.9 µM) | 2 (≈ 6.62 µM) | 2 (≈ 6.62 µM) | > 16 | 1 (≈ 3.31 µM) | CC(=O)NC[C@H]1CC(c2ccc(-n3ccnc3)c(F)c2)=NO1 | –
2 (≈ 5.29 µM) | 8 (≈ 21.1 µM) | > 16 | 16 (≈ 42.3 µM) | 8 (≈ 21.1 µM) | 8 (≈ 21.1 µM) | > 16 | 4 (≈ 10.6 µM) | CC(=O)NCC1CC(c2ccc(N3CCN(C(=O)CO)CC3)c(F)c2)=NO1 (racemic) | –
2 (≈ 5.89 µM) | 8 (≈ 23.6 µM) | > 16 | 16 (≈ 47.2 µM) | 8 (≈ 23.6 µM) | 8 (≈ 23.6 µM) | > 16 | 4 (≈ 11.8 µM) | CC(=O)NCC1CC(c2cc(F)c(N3CCOCC3)c(F)c2)=NO1 (racemic) | –
2 (≈ 5.6 µM) | 8 (≈ 22.4 µM) | > 16 | > 16 | 4 (≈ 11.2 µM) | 4 (≈ 11.2 µM) | > 16 | 4 (≈ 11.2 µM) | CC(=O)NCC1CC(c2ccc(C3=CCN(C(=O)CO)CC3)cc2)=NO1 (racemic) | –
